For 96 molecules, cytotoxicity results are on record in ChEMBL document CHEMBL4513216, “Probing the Open Global Health Chemical Diversity Library for Multistage-Active Starting Points for Next-Generation Antimalarials” (ACS Infect Dis, 2020).

A short description of the series: Toxicity liver stage against HepG2, at 10uM. The class given is cell-based. Set-up: test concentration 10 uM, cell line HepG2-A16-CD81EGFP. As to conditions: human, HepG2-A16-CD81EGFP cells; read-out: INHIBITION
Put shortly:
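Uninfected HepG2-A16-CD81EGFP cells, 3 × 10^3 per well, 1536-well, plated on prespotted compound at 10 μM final, parasite-free screening media added to match infected plates; puromycin 10 μM positive, DMSO 0.5% negative; run in parallel with 48 h PbLuc assay at 37 °C, 5% CO2; viability by CellTiter-Glo luminescence, normalized to controls.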
As to `Cc1nccn1-c1ccc(=O)n(CCNC(=O)c2ccccn2)n1`, the cytotoxicity at 10 µM was -11.3%.

In the case of `CCN1CCN(C2CCN(Cc3nnc(C(C)C)o3)CC2)C1=O`, the cytotoxicity at 10 µM was -0.677%.

Turning to `CC(C)N1CCC(Cc2cc(-c3ccccc3C(=O)O)ncn2)CC1`, the cytotoxicity at 10 µM is -5.28%.

Turning to `Fc1ccc(CC2CCN(Cc3nccs3)CC2)cc1`, the cytotoxicity at 10 µM is -2.87%.

In the case of `CCc1noc(C2CCCCN2C(=O)c2cc(C)on2)n1` (stereo unspecified), the cytotoxicity at 10 µM turned out to be 5.67%.

Consider `Cn1cc(CN2CCC[C@]3(C(=O)O)CN(c4cnccn4)CC[C@@H]23)cn1`, for which the cytotoxicity at 10 µM is -0.226%.

For the molecule `CCOCCn1c(=O)[nH]c2cc(C(=O)N(C)Cc3cnn(C)c3)ccc21`, the cytotoxicity at 10 µM is 2.81%.

Turning to `O=C(NC1CC(=O)N(C2CC2)C1)c1ccc(Cl)s1` (stereo unspecified), the cytotoxicity at 10 µM was found to be 9.05%.

In the case of `CCOc1ncccc1C(=O)N1CC=C(c2ccc(O)cc2)CC1`, the cytotoxicity at 10 µM was 8.02%.

Regarding `Cc1ccnc(C2(C)CCCN2S(=O)(=O)c2cccnc2)n1` (stereo unspecified), the cytotoxicity at 10 µM turned out to be 5.95%.

On to `CN(CCO)Cc1nnc(C2CCN(C(=O)c3ccccn3)CC2)n1C`, for which the cytotoxicity at 10 µM turned out to be 0.5%.

Consider `Cc1ccc(=O)n(CC2(O)CCN(Cc3ccsc3)CC2)n1`, for which the cytotoxicity at 10 µM worked out at 0.642%.

Turning to `COC(=O)C(NC(=O)Nc1ccc(C(C)=O)cc1)C(C)C` (stereo unspecified), the cytotoxicity at 10 µM came to 4.31%.

In the case of `Cc1ccc(CN(CCCn2ccnc2)Cc2c[nH]cn2)s1`, the cytotoxicity at 10 µM was -4.99%.

Turning to `CCn1nnc2c1C(COC)CN(C(=O)Cc1cccs1)C2` (stereo unspecified), the cytotoxicity at 10 µM is -15.5%.

`Cc1cnc(CN2CCOC(Cn3nc(C)cc3C)C2)cn1` (stereo unspecified): the cytotoxicity at 10 µM is -2.81%.

As for `Cc1nc(N(C)C2CCCCC2)ncc1C(C)NC(=O)c1cccnc1` (stereo unspecified), the cytotoxicity at 10 µM was -105%.

Regarding `CN1CCN(c2ccc(NC(=O)c3ccccn3)c(C(F)(F)F)c2)CC1`, the cytotoxicity at 10 µM was 0.753%.

For `Cc1cc(C(=O)N2CCC(O)(Cn3ccc4ccncc43)CC2)on1`, the cytotoxicity at 10 µM was found to be 7.55%.

In the case of `c1cc(CCN2CCCC2CN2CCCCC2)ccn1` (stereo unspecified), the cytotoxicity at 10 µM turned out to be 0.295%.

For `COc1ccc(C(=O)N2C[C@@H](C(=O)O)[C@H](c3ccccc3C)C2)c(O)c1`, the cytotoxicity at 10 µM was -4.31%.

As to `CCN(CC1CCOC1)C(=O)c1cc(Cl)c2c(c1)OCO2` (stereo unspecified), the cytotoxicity at 10 µM amounted to 8.88%.

On to `CCC(=O)Nc1nnc(CCOc2ccccc2)s1`, for which the cytotoxicity at 10 µM came out at 7.16%.

For `Cc1cccc(CNc2nnc(C(C)C)o2)c1`, the cytotoxicity at 10 µM is 12.2%.

For the molecule `COCC(=O)N1CCN(Cc2cccnc2)c2ncccc2C1`, the cytotoxicity at 10 µM is 10.2%.

As to `Cc1nnc2n1CCN(C(=O)c1cn(-c3ccc(F)cc3)nn1)C2`, the cytotoxicity at 10 µM is -149%.

As to `CCc1ncncc1C(=O)NCCNS(=O)(=O)c1ccccc1`, the cytotoxicity at 10 µM is -6.55%.

For the molecule `COc1ccc(CN2C[C@@H]3CN(C(=O)c4ccsc4)C[C@@H]3C2=O)cc1`, the cytotoxicity at 10 µM was -3.7%.

Regarding `COC(=O)c1cnc(/C=C/c2ccc(C(=O)O)cc2)s1`, the cytotoxicity at 10 µM stood at 2.56%.

Take `Cc1noc(C)c1CC(=O)OCC(=O)N1CCc2sccc2C1`: the cytotoxicity at 10 µM was -0.361%.

As for `O=C(c1ccc[nH]1)N1CCN(Cc2ccncc2)c2ncccc2C1`, the cytotoxicity at 10 µM was 10.1%.

Turning to `O=C(CCNC(=O)c1ccoc1)Nc1cccc(F)c1`, the cytotoxicity at 10 µM is -8.63%.

Take `Cc1ccc(N2CC3(COCCN(Cc4cccnc4)C3)OCC2=O)s1` (stereo unspecified): the cytotoxicity at 10 µM came out at 2.39%.

In the case of `CC(C)n1[nH]c(=O)c2c1NC(=O)CC2c1ccncc1` (stereo unspecified), the cytotoxicity at 10 µM is -4.66%.

For `CC(C)CSCCCNC(=O)C1CCOC1` (stereo unspecified), the cytotoxicity at 10 µM was -5.81%.

Consider `COc1ccc(OC)c(-c2cc(C(=O)NCC3(CO)CC3)n(C)n2)c1`, for which the cytotoxicity at 10 µM was -2.46%.

As to `NC(=O)C1CN(C(=O)Nc2ccccc2N2CCCCCC2)CCO1` (stereo unspecified), the cytotoxicity at 10 µM was -6.31%.

For the molecule `Cn1cc(N2CC3(CCN(Cc4nccs4)CC3)OCC2=O)cn1`, the cytotoxicity at 10 µM came to 5.86%.

`Cc1ccccc1NC(=O)CCNC(=O)c1ccoc1`: the cytotoxicity at 10 µM is -0.714%.

For `CN(CC(=O)N1CCCC1c1cnn(C)c1)Cc1ccccc1` (stereo unspecified), the cytotoxicity at 10 µM was -4.38%.

Regarding `O=C(NC1CCCc2nc(N3CCOCC3)ncc21)C1CCCC1` (stereo unspecified), the cytotoxicity at 10 µM was -2.3%.

On to `O=S(=O)(C1CC1)N1C[C@@H]2COC[C@]2(COc2ccccn2)C1`, for which the cytotoxicity at 10 µM is 5.57%.

As to `Cn1ccc(CNC(=O)N2CCC(C3(C)OCCO3)CC2)c1`, the cytotoxicity at 10 µM was determined as 3.15%.

For the molecule `COc1ccc(CN(CCC#N)CCN2CCOCC2)cc1OC`, the cytotoxicity at 10 µM was -5.79%.

`CCC1COCCN1C(=O)NCc1nccn1CC(C)C` (stereo unspecified): the cytotoxicity at 10 µM was -3.36%.

In the case of `O=C(c1n[nH]c(=O)c2ccccc12)N1CCC(O)(CN2CCOCC2)C1` (stereo unspecified), the cytotoxicity at 10 µM is -1.39%.

In the case of `Cc1ccc(C(=O)N2C[C@@H](C(=O)O)[C@H](c3ccncc3)C2)cc1F`, the cytotoxicity at 10 µM was -11.2%.

In the case of `CC(C)OCCCN(CC(=O)N1CCNCC1)C(=O)c1cccc(Cl)c1`, the cytotoxicity at 10 µM was 10.3%.

With `CC(C)n1cc(CN2CCCN(C(=O)C3CCOC3)CC2)cn1` (stereo unspecified), the cytotoxicity at 10 µM was -8.45%.

`C=C(C)CN1CCC(NC(=O)Nc2cc(C(N)=O)ccc2OC)CC1`: the cytotoxicity at 10 µM was 10.8%.

As to `COc1c(C)cnc(CN2CCC(N(C)C(=O)C(C)OC)CC2)c1C` (stereo unspecified), the cytotoxicity at 10 µM is -11.3%.

As for `O=C(NCCNc1cnccn1)c1scnc1Cl`, the cytotoxicity at 10 µM amounted to 8.11%.

As for `COc1ccccc1C1(CNc2cc(C(=O)N(C)C)ccn2)CC1`, the cytotoxicity at 10 µM was -1.6%.

With `O=C(c1ccc(N2CCOCC2)nc1)N1CCCC(n2ccnc2)C1` (stereo unspecified), the cytotoxicity at 10 µM was -18.2%.

On to `COc1ccc(-c2noc(C(N)CCSC)n2)cc1OC` (stereo unspecified), for which the cytotoxicity at 10 µM was 11.2%.

For `c1csc(CN2C[C@H](OCC3CC3)[C@H]3COC[C@H]32)n1`, the cytotoxicity at 10 µM is 2.57%.

As to `COc1cccc(S(=O)(=O)NC2CNC(=O)C2)c1` (stereo unspecified), the cytotoxicity at 10 µM was -21.7%.

As to `CN(CCc1ccncc1)CC1CCCN1c1cccnn1` (stereo unspecified), the cytotoxicity at 10 µM was found to be 1.09%.

As for `Cc1cc(=O)[nH]c(-n2nc(C3CC3)cc2N)n1`, the cytotoxicity at 10 µM is -4.84%.

For the molecule `CC(=O)N1CCC2(CC1)c1ncc(-c3ccccc3)n1CCN2C`, the cytotoxicity at 10 µM is -104%.

On to `CCOCCN1CCN(Cc2nnc(-c3ccco3)o2)CC1`, for which the cytotoxicity at 10 µM was -53.1%.

In the case of `Cc1noc(C)c1CN1C[C@@H]2CN(C(=O)c3cscn3)C[C@@H]2C1`, the cytotoxicity at 10 µM is -3.09%.

Regarding `COc1ccc2c(ccn2CC(=O)N2CCCC2Cn2cccn2)c1` (stereo unspecified), the cytotoxicity at 10 µM is -0.429%.

As to `O=C(Cn1cnnn1)N1CCCCC1Cn1cccn1` (stereo unspecified), the cytotoxicity at 10 µM is -9.24%.

As to `CN1CCCN(C(=O)c2ccnn2-c2ccc3ccccn23)CC1`, the cytotoxicity at 10 µM was -107%.

Regarding `CCOCCN1C[C@@H]2CCCO[C@@H]2[C@H](NC(=O)c2cnoc2C)C1`, the cytotoxicity at 10 µM was -119%.

For the molecule `Cn1ccnc1CN1C(=O)CO[C@H]2CN(Cc3ccc(F)c(F)c3)C[C@H]21`, the cytotoxicity at 10 µM is -2.83%.

On to `O=C(c1ncccn1)N1C[C@@H]2CN(Cc3cccnc3)CCO[C@@H]2C1`, for which the cytotoxicity at 10 µM came to 7.67%.

`CCc1ccc(CCC(=O)N2CCC(=O)Nc3cccnc32)cc1`: the cytotoxicity at 10 µM was -46.7%.

`Cn1ccc(CN2CCN(CC3CC3)CC2)cc1=O`: the cytotoxicity at 10 µM is -16.6%.

Take `CCOC(=O)N1CCC2(CC1)N=C(CCC(C)C)NC2=O`: the cytotoxicity at 10 µM is -6.55%.

With `CN(CCCOc1ccc(F)cc1)S(=O)(=O)c1cnn(C)c1`, the cytotoxicity at 10 µM is -0.336%.

Turning to `O=C1CC2(CCN(CCCO)CC2)CN1Cc1ccc(F)c(F)c1`, the cytotoxicity at 10 µM was -7.73%.

With `CC1COCCN1C(=O)c1cnccn1` (stereo unspecified), the cytotoxicity at 10 µM was -4.36%.

Regarding `CCn1nc(C)c(CCNC(=O)C2CCCN(C(=O)COC)C2)c1C` (stereo unspecified), the cytotoxicity at 10 µM is -0.367%.

Consider `COc1ccc(-c2cc(CC3(NCc4ccc(C)o4)COC3)no2)cc1`, for which the cytotoxicity at 10 µM was -5.88%.

With `NC(=O)C1CCN(C(=O)NCc2cccnc2OC2CCCC2)C1` (stereo unspecified), the cytotoxicity at 10 µM was -7.12%.

`COCC(=O)N1CC[C@@H]2CN(Cc3cccc(Cl)c3)S(=O)(=O)[C@@H]2CC1`: the cytotoxicity at 10 µM is -3.07%.

With `CCS(=O)(=O)N(C)CCCNCc1c(C)nn(C)c1N(C)C`, the cytotoxicity at 10 µM is -8.72%.

Regarding `CCc1nc(CN2CC(C(=O)OC)O[C@H](C)C2)cs1` (stereo partly specified), the cytotoxicity at 10 µM was -10.9%.

In the case of `COc1cc(Oc2ccc(C(N)=O)cn2)ccc1CN1CCCC1`, the cytotoxicity at 10 µM was -0.398%.

Turning to `Cc1cc(NC(=O)N2CCN(C)CC2C)n(C(C)(C)C)n1` (stereo unspecified), the cytotoxicity at 10 µM worked out at 6.3%.

As for `CC(C)NC(=O)N1CCC2(CC1)NC(=O)[C@H]1CN(C(=O)N(C)C)C[C@H]12`, the cytotoxicity at 10 µM was -1.66%.

With `O=C(NC[C@H]1OC[C@@H](NC2CCCC2)[C@@H]1O)C1CCCC1`, the cytotoxicity at 10 µM is -2.15%.

Regarding `C[C@H]1C[C@H]2CN(C(=O)CCc3ccccc3)CC[C@H]2O1`, the cytotoxicity at 10 µM is -75.6%.

As to `O=C(c1ccc(N2CCOCC2)nc1)N1CCCC(n2cccn2)C1` (stereo unspecified), the cytotoxicity at 10 µM was -11.2%.

Turning to `O=C(Cc1ccc(F)cc1)NCCNc1cc(N2CCCC2)cnn1`, the cytotoxicity at 10 µM was -3.29%.

As for `Cc1nn(CCC(=O)NC2CCCOC2)c(C)c1C` (stereo unspecified), the cytotoxicity at 10 µM stood at 2.06%.

As for `O=C1CC(c2cccnc2)c2c(c(C(=O)O)cn2-c2ccc(Cl)cc2)N1` (stereo unspecified), the cytotoxicity at 10 µM is -0.462%.

With `CCCNC(=O)C1(Cc2cc(-c3ccccc3)no2)CCN(C(C)=O)C1` (stereo unspecified), the cytotoxicity at 10 µM was determined as 6.6%.

On to `COc1cc(C2CC(=O)Nc3c2nc2n3CCCC2)cc(OC)c1O` (stereo unspecified), for which the cytotoxicity at 10 µM was -9.59%.

Turning to `O=C(CCOc1ccccc1F)N1CCOCC1`, the cytotoxicity at 10 µM was -4.4%.

Turning to `COc1ccc(-n2cccn2)c(CN2CCC3(CCNCC3)C2)c1`, the cytotoxicity at 10 µM came to 0.0652%.

`NC(=O)C1CCCN1Cc1ccccc1NC(=O)Cc1cccc(F)c1` (stereo unspecified): the cytotoxicity at 10 µM was 7.31%.

On to `Cc1[nH]ccc1C(=O)NCc1ncoc1C`, for which the cytotoxicity at 10 µM is -2.45%.

Regarding `Cc1ccoc1C1=NNC(=CN2CCCC(Cn3cncn3)C2)O1` (stereo unspecified), the cytotoxicity at 10 µM is -2.07%.
